In ChEMBL document CHEMBL1129074, “Inhibitors of human immunodeficiency virus type 1 derived from gp41 transmembrane protein: structure--activity studies” (J Med Chem, 1996) one finds inhibition, Inhibition and IC50 data, which are given here for eleven molecules.

Peptide text beside a SMILES is read from it.

In assay [1] the test system is MT4. Nature of the assay: Inhibitory potency of gp41 fragment against HIV-1 induced cytopathic effect in MT-4 cell assay at 100 uM. To be noted: Homo sapiens. The assay is classed as functional. On the technique in general: Cytopathic effects are the visible damage that an infection or toxin causes in cultured cells.
Assay [2] deals with MT4. As to the kind of experiment: Inhibitory potency of gp41 fragment against HIV-1 induced cytopathic effect in MT-4 cell assay at 20 uM. To be noted: for inhibition at 20 µM: Homo sapiens, MT4. The assay is classed as functional, Homo sapiens. Put shortly:
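MT4 cells (exponential growth) at 5×10^5 cells/mL infected with HIV-1 IIIB (100× TCID50) for 1 h at 37 °C, diluted 6-fold, added to serially diluted peptide in RPMI 1640/FCS medium; mock-infected controls. After 5 days at 37 °C, 5% CO2, cells lysed with Nonidet-40 and DNA content read by propidium iodide. Inhibition = restoration of infected-cell growth relative to uninfected controls; cytotoxicity measured in parallel.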

The subject of assay [3] is MT4. As to the kind of experiment: Inhibitory potency of gp41 fragment against HIV-1 induced cytopathic effect in MT-4 cell assay. The assay is classed as functional, cell-based. To be noted: Homo sapiens.

For orientation: inhibition means the change of the read-out against control, counted positive when it falls. In general, Inhibition refers to the share of the control response that was lost under treatment. A higher Inhibition goes with strong suppression. For orientation: IC50 means the concentration that inhibits the measured activity by half. Read a low IC50 as greater potency in that assay.

For `CC[C@H](C)[C@H](NC(=O)[C@H](CCCN=C(N)N)NC(=O)[C@H](C)NC(=O)[C@H](CCC(N)=O)NC(=O)[C@H](CC(C)C)NC(=O)[C@H](CCC(N)=O)NC(=O)[C@H](CCCCN)NC(=O)[C@@H](NC(=O)CNC(=O)[C@H](Cc1c[nH]c2ccccc12)NC(=O)[C@@H](NC(=O)[C@@H](NC(=O)[C@H](CC(C)C)NC(=O)[C@@H](N)CCC(N)=O)[C@@H](C)O)C(C)C)[C@@H](C)CC)C(=O)O` (H-QLTVWGIKQLQARI-OH), in assay [1], the inhibition at 100 µM was 0%.
As to `CCCCCCCCCCCCC(N)C(=O)N[C@H](C(=O)N[C@@H](CCCCN)C(=O)N[C@@H](CCC(N)=O)C(=O)N[C@@H](CC(C)C)C(=O)N[C@@H](CCC(N)=O)C(=O)N[C@@H](C)C(=O)N[C@@H](CCCN=C(N)N)C(=O)N[C@H](C(=O)N[C@@H](CC(C)C)C(=O)N[C@@H](C)C(=O)N[C@H](C(=O)N[C@@H](CCC(=O)O)C(=O)N[C@@H](CCCN=C(N)N)C(=O)N[C@@H](Cc1ccc(O)cc1)C(=O)N[C@@H](CC(C)C)C(=O)N[C@@H](CCCCN)C(=O)N[C@@H](CC(=O)O)C(=O)N[C@@H](CCC(N)=O)C(=O)O)C(C)C)[C@@H](C)CC)[C@@H](C)CC` (stereo in doubt; 21), the Inhibition in assay [2] is 9%.
`CCCCCCCCCCCCC(N)C(=O)N[C@H](C(=O)N[C@@H](CCCCN)C(=O)N[C@@H](CCC(N)=O)C(=O)N[C@@H](CC(C)C)C(=O)N[C@@H](CCC(N)=O)C(=O)N[C@@H](C)C(=O)N[C@@H](CCCN=C(N)N)C(=O)N[C@H](C(=O)N[C@@H](CC(C)C)C(=O)N[C@@H](C)C(=O)N[C@H](C(=O)N[C@@H](CCC(=O)O)C(=O)N[C@@H](CCCN=C(N)N)C(=O)N[C@@H](Cc1ccc(O)cc1)C(=O)N[C@@H](CC(C)C)C(=O)N[C@@H](CCCCN)C(=O)N[C@@H](CC(=O)O)C(=O)N[C@@H](CCC(N)=O)C(=O)O)C(C)C)[C@@H](C)CC)[C@@H](C)CC` (stereo in doubt; 22) returned an Inhibition in assay [2] of 0%.
`CC[C@H](C)[C@H](NC(=O)[C@H](CCCN=C(N)N)NC(=O)[C@H](C)NC(=O)[C@H](CCC(N)=O)NC(=O)[C@H](CC(C)C)NC(=O)[C@H](CCC(N)=O)NC(=O)[C@H](CCCCN)NC(=O)[C@@H](NC(=O)CNC(=O)[C@H](Cc1c[nH]c2ccccc12)NC(=O)[C@@H](NC(=O)[C@@H](NC(=O)[C@H](CC(C)C)NC(=O)[C@H](CCC(N)=O)NC(C)=O)[C@@H](C)O)C(C)C)[C@@H](C)CC)C(=O)O` (Ac-QLTVWGIKQLQARI-OH) showed an inhibition at 100 µM in assay [1] of 0%.
With `CC[C@H](C)[C@H](NC(C)=O)C(=O)N[C@@H](CCC(=O)O)C(=O)N[C@@H](C)C(=O)N[C@@H](CCC(N)=O)C(=O)N[C@@H](CCC(N)=O)C(=O)N[C@@H](CC(C)C)C(=O)N[C@@H](CC(C)C)C(=O)N[C@@H](CCC(N)=O)C(=O)N[C@@H](CC(C)C)C(=O)N[C@H](C(=O)N[C@H](C(=O)N[C@@H](Cc1c[nH]c2ccccc12)C(=O)NCC(=O)N[C@H](C(=O)N[C@@H](CCCCN)C(=O)N[C@@H](CCC(N)=O)C(=O)N[C@@H](CC(C)C)C(=O)N[C@@H](CCC(N)=O)C(=O)N[C@@H](C)C(=O)N[C@@H](CCCN=C(N)N)C(=O)N[C@H](C(=O)N[C@@H](CC(C)C)C(=O)N[C@@H](C)C(=O)N[C@H](C(=O)N[C@@H](CCC(=O)O)C(=O)N[C@@H](CCCN=C(N)N)C(=O)N[C@@H](Cc1ccc(O)cc1)C(=O)N[C@@H](CC(C)C)C(=O)N[C@@H](CCCCN)C(=O)N[C@@H](CC(=O)O)C(=O)N[C@@H](CCC(N)=O)C(=O)O)C(C)C)[C@@H](C)CC)[C@@H](C)CC)C(C)C)[C@@H](C)O` (Ac-IEAQQLLQLTVWGIKQLQARILAVERYLKDQ-OH), the inhibition at 20 µM in assay [2] came to 28%.
In turn, `CC[C@H](C)[C@H](NC(=O)CNC(=O)[C@H](C)NC(=O)[C@@H](NC(=O)[C@@H](NC(=O)[C@H](C)NC(=O)[C@H](C)NC(=O)[C@H](CC(C)C)NC(=O)[C@H](CC(C)C)NC(=O)[C@H](C)NC(=O)[C@H](CCC(N)=O)NC(=O)[C@H](CCC(N)=O)NC(=O)[C@H](C)NC(=O)[C@H](CCC(=O)O)NC(=O)[C@@H](NC(=O)[C@H](C)NC(=O)[C@H](CCCN=C(N)N)NC(=O)[C@H](CC(C)C)NC(=O)[C@H](CC(C)C)NC(=O)[C@H](CC(N)=O)NC(=O)[C@H](CC(N)=O)NC(C)=O)[C@@H](C)CC)[C@@H](C)O)C(C)C)C(=O)N[C@@H](C)C(=O)N[C@@H](C)C(=O)N[C@@H](CC(C)C)C(=O)N[C@@H](CCC(N)=O)C(=O)N[C@@H](C)C(=O)N[C@@H](CCCN=C(N)N)C(=O)N[C@H](C(=O)N[C@@H](C)C(=O)N[C@@H](C)C(=O)N[C@H](C(=O)N[C@@H](CCC(=O)O)C(=O)N[C@@H](C)C(=O)N[C@@H](Cc1ccc(O)cc1)C(=O)N[C@@H](CC(C)C)C(=O)N[C@@H](C)C(=O)N[C@@H](C)C(=O)N[C@@H](CCC(N)=O)C(=O)O)C(C)C)[C@@H](C)CC` (Ac-NNLLRAIEAQQALLAATVAGIAALQARIAAVEAYLAAQ-OH) came in with an inhibition at 20 µM in assay [2] of 37%.
Take `CC[C@H](C)[C@H](NC(=O)[C@H](CCCN=C(N)N)NC(=O)[C@H](C)NC(=O)[C@H](CCC(N)=O)NC(=O)[C@H](CC(C)C)NC(=O)[C@H](CCC(N)=O)NC(=O)[C@H](CCCCN)NC(=O)[C@@H](NC(=O)CNC(=O)[C@H](Cc1c[nH]c2ccccc12)NC(=O)[C@@H](NC(=O)[C@@H](NC(=O)[C@H](CC(C)C)NC(=O)[C@H](CCC(N)=O)NC(=O)[C@@H](N)CC(C)C)[C@@H](C)O)C(C)C)[C@@H](C)CC)C(=O)O` (H-LQLTVWGIKQLQARI-OH): testing at 100 µM in assay [1] gave an inhibition of 21%.
In assay [3], `CC[C@H](C)[C@H](NC(=O)[C@H](CCCN=C(N)N)NC(=O)[C@H](C)NC(=O)[C@H](CCC(N)=O)NC(=O)[C@H](CC(C)C)NC(=O)[C@H](CCC(N)=O)NC(=O)CCCCCNC(=O)[C@H](Cc1c[nH]c2ccccc12)NC(=O)[C@@H](NC(=O)[C@@H](NC(=O)[C@H](CC(C)C)NC(=O)[C@H](CCC(N)=O)NC(=O)[C@H](CC(C)C)NC(=O)[C@H](CC(C)C)NC(=O)[C@H](Cc1c[nH]cn1)NC(=O)[C@H](CCC(N)=O)NC(C)=O)[C@@H](C)O)C(C)C)C(=O)N[C@@H](CC(C)C)C(=O)N[C@@H](C)C(=O)N[C@H](C(=O)N[C@@H](CCC(=O)O)C(=O)O)C(C)C` (HELM PEPTIDE1{[ac].Q.H.L.L.Q.L.T.V.W.[O=C(CCCCCN[*:1])[*:2]].Q.L.Q.A.R.I.L.A.V.E}$$$$V2.0) showed an IC50 of 40 µM.
Same read-out and setting: the figure for `CC[C@H](C)[C@H](NC(=O)CNC(=O)[C@H](Cc1c[nH]c2ccccc12)NC(=O)[C@@H](NC(=O)[C@@H](NC(=O)[C@H](CC(C)C)NC(=O)[C@H](CCC(N)=O)NC(=O)[C@H](CC(C)C)NC(=O)[C@H](CC(C)C)NC(=O)[C@H](Cc1c[nH]cn1)NC(=O)[C@H](C)NC(=O)[C@H](CCC(N)=O)NC(=O)[C@H](C)NC(=O)[C@H](CCC(=O)O)NC(=O)[C@@H](NC(=O)[C@H](C)NC(=O)[C@H](CCCN=C(N)N)NC(=O)[C@H](C)NC(=O)[C@H](CC(C)C)NC(=O)[C@H](CC(N)=O)NC(=O)[C@H](CC(N)=O)NC(C)=O)[C@@H](C)CC)[C@@H](C)O)C(C)C)C(=O)N[C@@H](CCCCN)C(=O)N[C@@H](CCC(N)=O)C(=O)N[C@@H](CC(C)C)C(=O)N[C@@H](CCC(N)=O)C(=O)N[C@@H](C)C(=O)N[C@@H](CCCN=C(N)N)C(=O)N[C@H](C(=O)N[C@@H](CC(C)C)C(=O)N[C@@H](C)C(=O)N[C@H](C(=O)N[C@@H](CCC(=O)O)C(=O)N[C@@H](CCCN=C(N)N)C(=O)N[C@@H](Cc1ccc(O)cc1)C(=O)N[C@@H](CC(C)C)C(=O)N[C@@H](CCCCN)C(=O)N[C@@H](CC(=O)O)C(=O)N[C@@H](CCC(N)=O)C(=O)O)C(C)C)[C@@H](C)CC` (Ac-NNLARAIEAQAHLLQLTVWGIKQLQARILAVERYLKDQ-OH) is 3 µM; for `CC[C@H](C)[C@H](NC(=O)CNC(=O)[C@H](Cc1c[nH]c2ccccc12)NC(=O)[C@@H](NC(=O)[C@@H](NC(=O)[C@H](CC(C)C)NC(=O)[C@H](CCC(N)=O)NC(=O)[C@H](CC(C)C)NC(=O)[C@H](CC(C)C)NC(=O)[C@H](Cc1c[nH]cn1)NC(=O)[C@H](CCC(N)=O)NC(C)=O)[C@@H](C)O)C(C)C)C(=O)N[C@@H](CCCCN)C(=O)N[C@@H](CCC(N)=O)C(=O)N[C@@H](CC(C)C)C(=O)N[C@@H](CCC(N)=O)C(=O)N[C@@H](C)C(=O)N[C@@H](CCCN=C(N)N)C(=O)N[C@H](C(=O)N[C@@H](CC(C)C)C(=O)N[C@@H](C)C(=O)N[C@H](C(=O)N[C@@H](CCC(=O)O)C(=O)O)C(C)C)[C@@H](C)CC` (Ac-QHLLQLTVWGIKQLQARILAVE-OH) it is 4.3 µM; for `CC[C@H](C)[C@H](NC(=O)CNC(=O)[C@H](Cc1c[nH]c2ccccc12)NC(=O)[C@@H](NC(=O)[C@@H](NC(=O)[C@H](CC(C)C)NC(=O)[C@H](CCC(N)=O)NC(=O)[C@H](CC(C)C)NC(=O)[C@H](CC(C)C)NC(=O)[C@H](Cc1c[nH]cn1)NC(=O)[C@H](CCC(N)=O)NC(=O)[C@H](CCC(N)=O)NC(=O)[C@H](C)NC(=O)[C@H](CCC(=O)O)NC(=O)[C@@H](NC(=O)[C@H](C)NC(=O)[C@H](CCCN=C(N)N)NC(=O)[C@H](CC(C)C)NC(=O)[C@H](CC(C)C)NC(=O)[C@H](CC(N)=O)NC(=O)[C@H](CC(N)=O)NC(=O)CNC(=O)CNC(=O)[C@H](CS)NC(C)=O)[C@@H](C)CC)[C@@H](C)O)C(C)C)C(=O)N[C@@H](CCCCN)C(=O)N[C@@H](CCC(N)=O)C(=O)O` (Ac-CGGNNLLRAIEAQQHLLQLTVWGIKQ-OH) it is 14.8 µM.
